According to ChEMBL document CHEMBL3826907, “Design, synthesis and anti-P. falciparum activity of pyrazolopyridine-sulfonamide derivatives” (Bioorg Med Chem, 2016):

Legend:
Plasmodium falciparum [1] = assay: Antimalarial activity against chloroquine/sulfadoxine-resistant Plasmodium falciparum W2 infected in human A+ erythrocytes assessed as reduction in parasite growth after 72 hrs by HRP2 detection based ELISA; assay type: functional, organism-based; conditions: W2, 72 h
How it was run: (§1)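 P. falciparum W2 cultured in human A+ erythrocytes in RPMI 1640 with human serum, sorbitol-synchronized to rings. Parasitemia 0.05%, hematocrit 1.5%. […] Three freeze-thaw cycles, then HRPII sandwich ELISA read at 450 nm. IC50 from non-linear regression dose–response curves, three separate experiments (±SD).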

[2] = Selectivity index, ratio of MLD50 for african green monkey BGM cells to IC50 for chloroquine/sulfadoxine-resistant Plasmodium falciparum W2; assay type: toxicity, cell-based; conditions: read-out: Selectivity Index
How it was run: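 Selectivity index calculated from the BGM MLD50 (24 h MTT, 570 nm, non-linear regression) and the W2 IC50 (72 h HRPII ELISA in A+ erythrocytes).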

[3] = Cytotoxicity against african green monkey BGM cells after 24 hrs by MTT assay; assay type: cell-based; conditions: chlorocebus aethiops, read-out: MLD50
How it was run: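 MTT (3 mg/mL) was added, the supernatant was removed after 3 h, and the dye was dissolved in DMSO. Read at 570 nm. MLD50 (minimal lethal dose for 50% of cells) taken from non-linear regression dose–response curves.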

Plasmodium falciparum [4] = assay: Antimalarial activity against chloroquine-resistant Plasmodium falciparum W2; assay type: functional, organism-based; how it was run: as §1
Plasmodium falciparum [5] = assay: Antimalarial activity against chloroquine-resistant and mefloquine-sensitive Plasmodium falciparum W2 infected in human A+ erythrocytes after 72 hrs by HRP2 detection based ELISA; assay type: functional, organism-based; conditions: W2, 72 h; how it was run: as §1

Row | SMILES | IC50 (Plasmodium falciparum [1]) [µM] | selectivity ratio [2] | CC50 at 24 h [3] [µM] | IC50 (Plasmodium falciparum [4]) [µM] | IC50 (Plasmodium falciparum [5]) [µM]
1 | COc1ccc(S(=O)(=O)NCCCCNc2c(C#N)cnc3c2cnn3-c2ccccc2)cc1 | 5 | 99.6 | 498 | – | –
2 | N#Cc1cnc2c(cnn2-c2ccccc2)c1NCCCCN | 5 | 101 | 503 | – | –
3 | CCOC(=O)c1cnc2c(cnn2-c2ccccc2)c1NCCCCNS(=O)(=O)c1ccccc1 | 6.52 | 126 | 822 | – | –
4 | N#Cc1cnc2c(cnn2-c2ccccc2)c1NCCCCNS(=O)(=O)c1ccccc1 | 4.2 | 59 | 248 | – | –
5 | CCOC(=O)c1cnc2c(cnn2-c2ccccc2)c1NCCCCNS(=O)(=O)c1ccc(OC)cc1 | 9.3 | 107 | 995 | – | –
6 | O=Cc1cn(-c2ccnc3cc(Cl)ccc23)nn1 | – | – | – | 1.4 | –
7 | CCOC(=O)c1cnc2c(cnn2-c2ccccc2)c1NCCCCNS(=O)(=O)c1ccc(Cl)cc1 | 3.6 | > 278 | > 1000 | – | –
8 | Cc1ccc(S(=O)(=O)NCCCCNc2c(C#N)cnc3c2cnn3-c2ccccc2)cc1 | 3.6 | 189 | 682 | – | –
9 | N#Cc1cnc2c(cnn2-c2ccccc2)c1NCCCCNS(=O)(=O)c1ccc(Cl)cc1 | 7.5 | 55.7 | 418 | – | –
10 | N#Cc1cnc2c(cnn2-c2ccccc2)c1NCCCCNS(=O)(=O)c1ccc(F)cc1 | 9.3 | 54.6 | 508 | – | –
11 | CCOC(=O)c1cnc2c(cnn2-c2ccccc2)c1NCCCCNS(=O)(=O)c1ccc(F)cc1 | 4.12 | 241 | 993 | – | –
12 | CCOC(=O)c1cnc2c(cnn2-c2ccccc2)c1NCCCCNS(=O)(=O)c1ccc(C)cc1 | 3.46 | 172 | 596 | – | –
13 | Cc1cc(Nc2ccc3ccccc3c2)n2nc(C(F)(F)F)nc2n1 | – | – | – | – | 0.023
14 | COc1ncnc(NS(=O)(=O)c2ccc(N)cc2)c1OC [SULFADOXINE] | 15 | 20.7 | 310 | – | –
